The source of these data is PubChem BioAssay.

Structures are written as SMILES. Activity calls are given as the source filed them.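 How the source made its calls, unless noted: active means viability at or below 30% in both replicate assays; inconclusive means viability at or below 30% in just one of the two assays; inactive means the rest.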

Experiment [1] can be described thus: reduced viability of SK-BR-3 breast cancer cells – cell-based, 24 h, human, pilot screen (AID 572;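 active means viability at or below 10% of carrier control in both of two separate runs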;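 further: compound exposure lasted between 18 and 24 h rather than exactly 24 h; 100% = carrier-treated control wells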). The following applies: SK-BR-3 viability, CellTiter-Glo luminescence, at 10 µM, stronger effect = lower value.
A short description of experiment [2]: HUVEC growth inhibition – cell-based, human, primary screen (AID 575).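 Further: 100% = median of untreated cell wells with 0.1% DMSO on each plate.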 The conditions noted are these: HUVEC proliferation, CellTiter-Glo luminescence, 72 h; at 10 µM; stronger effect = lower value. The gist of the method: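 Test system – primary HUVEC, no more than 12 passages · Dosing – one dose, 10 µM final, 0.1% DMSO · Times – 72 h treatment at 37 °C · Measured by – ATP-based CellTiter-Glo luminescent read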
In general terms: ATP-based viability assays read luminescence as a measure of living cells.

A short description of experiment [3]: H69AR cell proliferation blockers – human, duplicate replicates, primary screen (AID 580;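 active means viability at or under a set limit in both replicates, limit being median viability minus 3 SD, cut at about 48% in these data, passing the limit was not always enough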;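 further: 100% = mean luminescence of untreated wells and 0% = no signal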). The conditions noted are these: H69AR lung tumor cells viability, ATP luminescence, 72 h; at 10 µM; stronger effect = lower value.
Experiment [4] is described as follows: MRP1 drug-resistance reversers in H69AR cells – cell-based, doxorubicin co-treatment, pilot screen (AID 601;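 active means viability loss from added drug above about 55%, and viability with drug at most 40%, in both replicates, limit read from the data, passing the limit was not always enough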). The conditions noted are these: CellTiter-Glo, 72 h, at 10 µM; for differential viability (reversal): stronger effect = higher value.
A short description of experiment [5]: yeast transport mutant growth inhibition pilot in 384-well plates, post-Golgi transport modulator project (AID 636; in the data active means inhibition above about 31%). The conditions noted are these: absorbance 615 nm, about 18 h, stronger effect = higher value.
Experiment [6] can be described thus: growth suppression of yeast trafficking mutant, preliminary HTS, modulators of trafficking downstream of Golgi apparatus project, 1536-format plate, OD 615 nm (AID 637; in the data active means inhibition above about 30%). The following applies: yeast transport mutant growth, absorbance 615 nm, 18 h; stronger effect = higher value.
Where [7] appears, read: H69AR cells + 2 uM doxorubicin, measured here: viability with 2 uM doxorubicin, stronger effect = lower value.
Where [8] appears, read: H69AR cells, compound alone cytotoxicity.

Consider `CCOC(=O)c1ccc(NS(=O)(=O)c2ccc3c(c2)CCCN3C(C)=O)cc1`, for which the viability (as a rule, a read-out of living cells in per cent, often relative to untreated cells) is 118% (inactive) in experiment [1]; 104% (inactive) in experiment [2]; 89.8% (inactive) in experiment [3]; 98.7% in experiment [4] (setting [7]); 89.8% in experiment [4] (setting [8]). In addition, the differential viability (reversal) in experiment [4] (H69AR cells + 2 uM doxorubicin) is -8.91% (inactive). Also, the inhibition – broadly, the relative decrease from the control value, in per cent – in experiment [5] is 0.91% (inactive); in experiment [6] it was -0.16% (inactive).

With `CC(C)(C)n1ncc2c(=O)n(CC(=O)NCc3ccc(F)cc3)cnc21`, the viability was 95% (inactive) in experiment [1]; 63.4% (inactive) in experiment [2]; 14.6% (active) in experiment [3]; 74.4% in experiment [4] (setting [7]); 14.6% in experiment [4] (setting [8]). In addition, the differential viability (reversal) in experiment [4] (H69AR cells + 2 uM doxorubicin) was -59.8% (inactive). Further, the inhibition in experiment [5] was 2.43% (inactive); in experiment [6], -5.27% (inactive).

Turning to `CC(=O)Oc1ccc(C(c2ccc(OC(C)=O)cc2)c2ccccn2)cc1`, the viability is 91% (inactive) in experiment [1]; 79% (inactive) in experiment [2]; 94.9% (inactive) in experiment [3]; 95.2% in experiment [4] (setting [7]); 94.9% in experiment [4] (setting [8]). The differential viability (reversal) in experiment [4] (H69AR cells + 2 uM doxorubicin) was -0.25% (inactive). The inhibition in experiment [5] was -0.52% (inactive); in experiment [6] it was 0.83% (inactive).

In the case of `CN(C)C(=O)CN(C)S(=O)(=O)c1ccc(Cl)cc1`, the viability in experiment [1] is 139% (inactive); in experiment [2], 98.9% (inactive); in experiment [3], 97.9% (inactive); in experiment [4] (setting [7]), 104%; in experiment [4] (setting [8]), 97.9%. Also, the differential viability (reversal) in experiment [4] (H69AR cells + 2 uM doxorubicin) was -6.11% (inactive). The figures for the inhibition in experiment [5] and in experiment [6] were -6.3% (inactive) and 1.82% (inactive), respectively.

For the molecule `O=C1c2oc3ccccc3c(=O)c2C(c2cccnc2)N1Cc1ccco1` (centres undefined), the viability was 98% (inactive) in experiment [1]; 106% (inactive) in experiment [2]; 87.8% (inactive) in experiment [3]; 88.4% in experiment [4] (setting [7]); 87.8% in experiment [4] (setting [8]). In addition, in experiment [4] (H69AR cells + 2 uM doxorubicin), the differential viability (reversal) was -0.59% (inactive). Also, the values for the inhibition in experiment [5] and in experiment [6] were -0.96% (inactive) and -2.36% (inactive), respectively.

In the case of `COCCN(CCOC)C(=O)CCn1c(=O)oc2ccccc21`, the viability in experiment [1] was 95% (inactive); in experiment [2] it was 105% (inactive); in experiment [3], 89% (inactive); in experiment [4] (setting [7]) it was 96.5%; in experiment [4] (setting [8]) it was 89%. The differential viability (reversal) in experiment [4] (H69AR cells + 2 uM doxorubicin) was -7.45% (inactive). Besides, the values for the inhibition in experiment [5] and in experiment [6] were -3.97% (inactive) and -0.18% (inactive), respectively.

Regarding `O=C(c1ccco1)N1CCN(CC2CC3C=CC2C3)CC1` (centres undefined), the viability in experiment [1] is 91% (inactive); in experiment [2], 110% (inactive); in experiment [3] it was 95.8% (inactive); in experiment [4] (setting [7]), 90.1%; in experiment [4] (setting [8]), 95.8%. Moreover, the differential viability (reversal) in experiment [4] (H69AR cells + 2 uM doxorubicin) was 5.7% (inactive). The inhibition in experiment [5] is -1.43% (inactive); in experiment [6], -2.13% (inactive).

As for `COc1ccc(CN(CC(=O)NCC2CCCO2)C(=O)CCC(=O)Nc2cc(C)on2)cc1` (centres undefined), the viability in experiment [1] is 77% (inactive); in experiment [2] it was 95.1% (inactive); in experiment [3], 89.4% (inactive); in experiment [4] (setting [7]), 93.4%; in experiment [4] (setting [8]), 89.4%. The differential viability (reversal) in experiment [4] (H69AR cells + 2 uM doxorubicin) is -4.07% (inactive). The inhibition in experiment [5] is 4.53% (inactive); in experiment [6] it was 9.27% (inactive).

Take `COc1ccc(N2CCN(C(=O)Cc3ccc(-n4c(=O)[nH]c5ccccc5c4=O)cc3)CC2)cc1`: the viability is 103% (inactive) in experiment [1]; 75.8% (inactive) in experiment [2]; 94.7% (inactive) in experiment [3]; 91.5% in experiment [4] (setting [7]); 94.7% in experiment [4] (setting [8]). In addition, the differential viability (reversal) in experiment [4] (H69AR cells + 2 uM doxorubicin) was 3.2% (inactive). The inhibition in experiment [5] was 0.26% (inactive); in experiment [6], -3.11% (inactive).

In the case of `CN(C)C(=O)CSc1nnc2sc3ccccc3n12`, the viability was 71% (inactive) in experiment [1]; 105% (inactive) in experiment [2]; 89.2% (inactive) in experiment [3]; 95.3% in experiment [4] (setting [7]); 89.2% in experiment [4] (setting [8]). The differential viability (reversal) in experiment [4] (H69AR cells + 2 uM doxorubicin) was -6.11% (inactive). Further, the inhibition was -8.63% (inactive) in experiment [5] and 1.82% (inactive) in experiment [6].

In the case of `CCCNS(=O)(=O)c1ccc(OCC(=O)Nc2ccccc2F)cc1`, the viability in experiment [1] is 96.5% (inactive); in experiment [2] it was 90.3% (inactive); in experiment [3] it was 87.3% (inactive); in experiment [4] (setting [7]), 79.1%; in experiment [4] (setting [8]), 87.3%. Moreover, the differential viability (reversal) in experiment [4] (H69AR cells + 2 uM doxorubicin) was 8.17% (inactive). In addition, the inhibition in experiment [5] is -4.21% (inactive); in experiment [6] it was -0.81% (inactive).

As to `CN(C)CC(C(=O)c1ccccc1)c1ccccc1` (centres undefined), the viability in experiment [1] was 30.5%; in experiment [2] it was 53.4% (inactive); in experiment [3], 1.17% (active); in experiment [4] (setting [7]) it was 1.68%; in experiment [4] (setting [8]) it was 1.17%. In experiment [4] (H69AR cells + 2 uM doxorubicin), the differential viability (reversal) is -0.515% (inactive). Moreover, the inhibition is 2.95% (inactive) in experiment [5] and -4.33% (inactive) in experiment [6].

With `N#Cc1c(NCc2ccccc2)ccnc1NCc1cccnc1`, the viability in experiment [1] is 78% (inactive); in experiment [2], 59.2% (inactive); in experiment [3], 98.6% (inactive); in experiment [4] (setting [7]), 94.3%; in experiment [4] (setting [8]) it was 98.6%. The differential viability (reversal) in experiment [4] (H69AR cells + 2 uM doxorubicin) was 4.3% (inactive). The inhibition was -6.08% (inactive) in experiment [5] and -0.55% (inactive) in experiment [6].

For the molecule `COc1ccc(NC(=O)N2CCN(c3nc(-c4cccc(OC)c4)cs3)CC2)cc1`, the viability was 94% (inactive) in experiment [1]; 49.3% (inactive) in experiment [2]; 82.8% (inactive) in experiment [3]; 86.8% in experiment [4] (setting [7]); 82.8% in experiment [4] (setting [8]). For the same molecule, the differential viability (reversal) in experiment [4] (H69AR cells + 2 uM doxorubicin) was -4.01% (inactive). In addition, the figures for the inhibition in experiment [5] and in experiment [6] were -9.59% (inactive) and -4.52% (inactive), respectively.

On to `Cc1cc(=O)n2nc(N3CCCC(C(=O)N4CCN(C)CC4)C3)sc2n1` (centres undefined), for which the viability in experiment [1] is 110% (inactive); in experiment [2] it was 101% (inactive); in experiment [3], 95.7% (inactive); in experiment [4] (setting [7]), 88.7%; in experiment [4] (setting [8]), 95.7%. Further, the differential viability (reversal) in experiment [4] (H69AR cells + 2 uM doxorubicin) was 7.05% (inactive). In addition, the inhibition in experiment [5] is -5.81% (inactive); in experiment [6], -5.09% (inactive).

For the molecule `Cc1ccc2nc3c(cc2c1)CN(Cc1ccco1)C(=NCC1CCCO1)S3` (centres undefined), the viability in experiment [1] is 100% (inactive); in experiment [2], 65.6% (inactive); in experiment [3], 7.64% (active); in experiment [4] (setting [7]) it was 9.57%; in experiment [4] (setting [8]), 7.64%. In addition, in experiment [4] (H69AR cells + 2 uM doxorubicin), the differential viability (reversal) was -1.93% (inactive). In addition, the figures for the inhibition in experiment [5] and in experiment [6] were 9.33% (inactive) and -0.18% (inactive), respectively.

For `Nn1c(SCC(=O)Nc2ccc(S(=O)(=O)N3CCCC3)cc2)nnc1C(F)(F)F`, the viability is 110% (inactive) in experiment [1]; 89.7% (inactive) in experiment [2]; 90.8% (inactive) in experiment [3]; 97.6% in experiment [4] (setting [7]); 90.8% in experiment [4] (setting [8]). In addition, the differential viability (reversal) in experiment [4] (H69AR cells + 2 uM doxorubicin) was -6.72% (inactive). Besides, the inhibition in experiment [5] is 0% (inactive); in experiment [6], 3.11% (inactive).

As for `CCOC(=O)Cc1cc(=O)n2[nH]c(C)c(-c3ccc(OC)cc3)c2n1`, the viability is 103% (inactive) in experiment [1]; 56.1% (inactive) in experiment [2]; 92.6% (inactive) in experiment [3]; 83.1% in experiment [4] (setting [7]); 92.6% in experiment [4] (setting [8]). Also, the differential viability (reversal) in experiment [4] (H69AR cells + 2 uM doxorubicin) is 9.51% (inactive). In addition, the inhibition in experiment [5] is -4.34% (inactive); in experiment [6] it was -1% (inactive).
